Test results as given in ChEMBL document CHEMBL3745596, “Chlorophenoxy aminoalkyl derivatives as histamine H(3)R ligands and antiseizure agents” (Bioorg Med Chem, 2016).
Activity calls are given as the source filed them.

Columns and labels:
Mus musculus [1] = test: Neurotoxicity in CF1 albino mouse at 3 mg/kg, ip after 0.5 hrs by rotarod test; assay type: toxicity, organism-based; conditions: in vivo
Method in brief: (§1)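 Rotarod neurotoxicity in male albino CF-1 mice dosed ip with compound suspended in 0.5% methylcellulose. Animal placed on a 1 inch diameter knurled plastic rod rotating at 6 rpm. Neurotoxicity scored when the animal falls off three times within 1 min. Readout is number of animals toxic/number tested at the stated time after dosing. TD50 with 95% confidence interval from the quantitative study.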

Mus musculus [2] = test: Neurotoxicity in CF1 albino mouse at 30 mg/kg, ip after 4 hrs by rotarod test; assay type: toxicity, organism-based; conditions: in vivo; method in brief: as §1
Mus musculus [3] = test: Anticonvulsant activity in CF1 albino mouse assessed as protection against maximal electroshock-induced seizure at 3 mg/kg, ip after 0.5 hrs; assay type: functional, organism-based
Method in brief: (§2)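 Male CF-1 mice dosed ip as suspension in 0.5% methylcellulose. Corneal electrodes deliver 60 Hz alternating current, 50 mA for […], after a drop of 0.5% tetracaine HCl in 0.9% NaCl per eye. Protection means abolition of hindlimb tonic extension; scored as protected/tested, or ED50 with 95% confidence interval.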

Mus musculus [4] = test: Neurotoxicity in CF1 albino mouse at 10 mg/kg, ip after 0.5 hrs by rotarod test; assay type: toxicity, organism-based; conditions: in vivo
Method in brief: (§3)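 Rotarod neurotoxicity in male CF-1 mice dosed ip as 0.5% methylcellulose suspension: mouse placed on 1 inch knurled rod rotating at 6 rpm; toxicity when the animal falls off three times within 1 min, with other signs noted. Scored as toxic/tested at 0.5 h and 4 h.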

Mus musculus [5] = test: Anticonvulsant activity in CF1 albino mouse assessed as protection against maximal electroshock-induced seizure at 30 mg/kg, ip after 0.5 hrs; assay type: functional, organism-based; method in brief: as §2
Histamine H3 receptor [6] = target: T1, Histamine H3 receptor (Homo sapiens, UniProt Q9Y5N1); test: Displacement of [3H]-Nalpha-methylhistamine from human recombinant histamine H3 receptor expressed in HEK293 cells after 90 mins; assay type: cell-based
T1 sequence (Q9Y5N1 whole entry): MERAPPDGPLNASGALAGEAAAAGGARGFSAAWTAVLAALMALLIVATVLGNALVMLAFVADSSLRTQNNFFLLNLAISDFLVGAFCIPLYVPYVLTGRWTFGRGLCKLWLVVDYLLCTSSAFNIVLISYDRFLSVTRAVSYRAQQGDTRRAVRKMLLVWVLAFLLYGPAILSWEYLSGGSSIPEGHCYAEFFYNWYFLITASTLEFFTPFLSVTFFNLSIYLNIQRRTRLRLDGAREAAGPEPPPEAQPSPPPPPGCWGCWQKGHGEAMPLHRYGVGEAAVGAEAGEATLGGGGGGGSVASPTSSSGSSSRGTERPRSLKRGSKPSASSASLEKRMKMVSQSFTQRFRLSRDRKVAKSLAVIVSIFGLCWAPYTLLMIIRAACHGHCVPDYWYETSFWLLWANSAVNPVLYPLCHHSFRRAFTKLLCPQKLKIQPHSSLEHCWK

Mus musculus [7] = test: Neurotoxicity in CF1 albino mouse assessed as death at 100 mg/kg, ip after 0.5 hrs by rotarod test; assay type: toxicity, organism-based; conditions: in vivo
Method in brief: (§4)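 Male albino CF-1 mice dosed ip with compound suspended in 0.5% methylcellulose, then placed on a 1-inch knurled plastic rod turning at 6 rpm. A fall three times within 1 min counted as neurotoxicity. Observations were made at 0.5 h and 4 h after dosing. Result given as animals showing toxicity per animals tested, with the kind of toxicity recorded.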

Mus musculus [8] = test: Anticonvulsant activity in CF1 albino mouse assessed as protection against subcutaneous pentetrazole-induced seizure at 30 mg/kg, ip after 4 hrs; assay type: functional, organism-based
Method in brief: (§5)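 Male CF-1 mice, ip in 0.5% methylcellulose; pentetrazole at CD97 (85 mg/kg) injected subcutaneously in a loose fold of neck skin. Observed 30 min; absence of even a threshold seizure (single clonic spasm lasting at least 5 s) counted as protection. Scored protected/tested, or ED50.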

Mus musculus [9] = test: Neurotoxicity in CF1 albino mouse assessed as vocalization at 30 mg/kg, ip after 0.5 hrs by rotarod test; assay type: toxicity, organism-based; conditions: in vivo; method in brief: as §3
Mus musculus [10] = test: Neurotoxicity in CF1 albino mouse at 300 mg/kg, ip after 4 hrs by rotarod test; assay type: toxicity, organism-based; conditions: in vivo; method in brief: as §1
Mus musculus [11] = test: Anticonvulsant activity in CF1 albino mouse assessed as protection against subcutaneous pentetrazole-induced seizure at 30 mg/kg, ip after 0.5 hrs; assay type: functional, organism-based; method in brief: as §5
Mus musculus [12] = test: Anticonvulsant activity in CF1 albino mouse assessed as protection against maximal electroshock-induced seizure at 30 mg/kg, ip after 4 hrs; assay type: functional, organism-based; method in brief: as §2
Mus musculus [13] = test: Neurotoxicity in CF1 albino mouse assessed as death at 300 mg/kg, ip after 0.5 hrs by rotarod test; assay type: toxicity, organism-based; conditions: in vivo; method in brief: as §4
Mus musculus [14] = test: Anticonvulsant activity in CF1 albino mouse assessed as protection against maximal electroshock-induced seizure at 10 mg/kg, ip after 0.5 hrs; assay type: functional, organism-based; method in brief: as §2
Mus musculus [15] = test: Neurotoxicity in CF1 albino mouse at 100 mg/kg, ip after 4 hrs by rotarod test; assay type: toxicity, organism-based; conditions: in vivo; method in brief: as §1
Mus musculus [16] = test: Anticonvulsant activity in CF1 albino mouse assessed as protection against 6 Hz-psychomotor-induced seizure at 30 mg/kg, ip after 0.25 to 4 hrs; assay type: functional, organism-based
Method in brief: (§6)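 Male CF-1 mice, ip suspension in 0.5% methylcellulose. Corneal stimulation 0.2 ms monopolar rectangular pulses at 6 Hz, 32 mA for 3 s via constant-current device; mice without minimal clonic phase seizure counted protected. Groups of four; read at 0.25, 0.5, 1, 2, 4 h; result as protected/tested.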

[17] = Neuroprotective activity in hippocampal slice (unknown origin) assessed as protection against NMDA-induced cell death using propidium iodide staining; assay type: functional; conditions: Hippocampus
Method in brief: (§7)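 Organotypic hippocampal slice cultures exposed to NMDA or kainic acid alone or with compound; propidium iodide in all wells; PI fluorescence intensity of slices, proportional to cell death, compared with excitotoxin-only slices; qualitative.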

Rattus norvegicus [18] = test: Anticonvulsant activity in Sprague-Dawley rat assessed as protection against pilocarpine-induced convulsive status epilepticus at 65 mg/kg, ip; assay type: functional, organism-based
Method in brief: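 Male Sprague Dawley rats (150–180 g) dosed ip, pilocarpine 50 mg/kg ip given; compound dosed immediately at first behavioral Stage 3 seizure or 30 min later. Number protected from Racine Stage 3 or greater seizures recorded.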

Mus musculus [19] = test: Anticonvulsant activity in CF1 albino mouse assessed as protection against 6 Hz-psychomotor-induced seizure at 60 mg/kg, ip after 4 hrs; assay type: functional, organism-based; method in brief: as §6
Mus musculus [20] = test: Neurotoxicity in CF1 albino mouse at 60 mg/kg, ip after 1 to 4 hrs by rotarod test; assay type: toxicity, organism-based; conditions: in vivo; method in brief: as §1
[21] = Neuroprotective activity in hippocampal slice (unknown origin) assessed as protection against kainic acid-induced cell death using propidium iodide staining; assay type: functional; conditions: Hippocampus; method in brief: as §7
Mus musculus [22] = test: Neurotoxicity in CF1 albino mouse at 30 mg/kg, ip after 0.25 to 4 hrs by rotarod test; assay type: toxicity, organism-based; conditions: in vivo; method in brief: as §1
Cytochrome P450 3A4 = Cytochrome P450 3A4 (Homo sapiens, UniProt P08684); test: Inhibition of CYP3A4 (unknown origin) up to 10 uM; assay type: ADME
Cytochrome P450 3A4, sequence (P08684 whole entry): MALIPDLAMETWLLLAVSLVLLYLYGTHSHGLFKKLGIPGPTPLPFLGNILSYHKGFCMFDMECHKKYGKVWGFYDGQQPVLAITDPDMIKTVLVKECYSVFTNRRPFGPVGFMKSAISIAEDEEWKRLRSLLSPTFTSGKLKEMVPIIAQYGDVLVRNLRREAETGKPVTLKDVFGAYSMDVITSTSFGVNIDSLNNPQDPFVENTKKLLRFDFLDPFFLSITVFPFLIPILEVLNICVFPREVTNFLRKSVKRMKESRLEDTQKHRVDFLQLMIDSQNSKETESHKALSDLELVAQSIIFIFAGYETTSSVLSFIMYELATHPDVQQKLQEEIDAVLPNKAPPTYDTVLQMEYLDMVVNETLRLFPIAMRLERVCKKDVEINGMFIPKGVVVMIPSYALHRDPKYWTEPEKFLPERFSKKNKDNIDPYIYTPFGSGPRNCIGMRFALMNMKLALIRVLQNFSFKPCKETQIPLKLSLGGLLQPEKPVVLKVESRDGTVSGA

Mus musculus [23] = test: Neurotoxicity in CF1 albino mouse at 30 mg/kg, ip after 0.5 hrs by rotarod test; assay type: toxicity, organism-based; conditions: in vivo; method in brief: as §1
Rattus norvegicus [24] = test: Anticonvulsant activity in Sprague-Dawley rat assessed as protection against maximal electroshock-induced seizure at 30 mg/kg, po; assay type: functional
Mus musculus [25] = test: Neurotoxicity in CF1 albino mouse assessed as unable to grasp rotarod and death at 100 mg/kg, ip after 0.5 hrs by rotarod test; assay type: toxicity, organism-based; conditions: in vivo; method in brief: as §4
Mus musculus [26] = test: Anticonvulsant activity in CF1 albino mouse assessed as protection against subcutaneous pentetrazole-induced seizure at 100 mg/kg, ip after 4 hrs; assay type: functional, organism-based; method in brief: as §5
Mus musculus [27] = test: Anticonvulsant activity in CF1 albino mouse assessed as protection against subcutaneous pentetrazole-induced seizure at 100 mg/kg, ip after 0.5 hrs; assay type: functional, organism-based; method in brief: as §5
Liver microsome = test: Drug metabolism in human liver microsomes after 2 hrs by UPLC-MS/MS analysis; assay type: ADME
Method in brief: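 Pooled adult male and female human liver microsomes 1 mg/mL in 0.1 M Tris–HCl pH 7.4 with NADPH regeneration system; started after 5 min preincubation at 37 °C, incubated 2 h at 37 °C, stopped with cold methanol, centrifuged, supernatant analysed by UPLC with ESI tandem quadrupole MS.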

[28] = Antiproliferative activity against human IMR32 cells assessed as cell viability after 48 hrs by formazan EZ4U dye based assay; conditions: IMR-32, 48 h
Method in brief: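 HEK-293 (1.5 × 10⁴/well) or IMR-32 (2 × 10⁴/well) cells in DMEM with 10% FBS, 37 °C, 5% CO₂, grown 24 h to about 60% confluence; compounds 0.01–250 µM final, DMSO at most 1%, 48 h.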

Histamine H3 receptor [29] = target: T1, Histamine H3 receptor; test: Antagonist activity at human recombinant histamine H3 receptor expressed in HEK293 cells assessed as inhibition of forskolin/(R)(-)-alpha-methylhistamine-induced cAMP accumulation after 1 hr by TR-FRET immunoassay; assay type: functional, cell-based
Method in brief: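 HEK293 cells stably expressing hH3R, stimulated 30 min at room temperature with (R)(-)-α-methylhistamine (15 nM), forskolin and antagonist (0.1 nM–10 µM range) added together. cAMP read by TR-FRET (Eu-cAMP tracer, ULight anti-cAMP antibody, 1 h), converted via cAMP standard curve to % maximal response. Sigmoidal dose–response fit; mean of three experiments, each in triplicate.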

Row | SMILES | Activity (Mus musculus [1]) | Activity (Mus musculus [2]) | Activity (Mus musculus [3]) | Activity (Mus musculus [4]) | Activity (Mus musculus [5]) | Ki (Histamine H3 receptor [6]) [nM] | Activity (Mus musculus [7]) | Activity (Mus musculus [8]) | Activity (Mus musculus [10]) | Activity (Mus musculus [11]) | Activity (Mus musculus [12]) | Activity (Mus musculus [13]) | Activity (Mus musculus [14]) | Activity (Mus musculus [15]) | other results
1 | CC1CCN(CCCCCOc2ccc(Cl)cc2)CC1.O=C(O)C(=O)O | Non-toxic | Non-toxic | inactive | Non-toxic | Active | 800 | Toxic | inactive | Non-toxic | inactive | Active | Toxic | inactive | Non-toxic | Activity (Mus musculus [9]): Toxic
2 | Clc1ccc(OCCCCCCN2CCCCC2)cc1.O=C(O)C(=O)O | Non-toxic | Non-toxic | inactive | Non-toxic | Active | 265 | Toxic | inactive | Non-toxic | inactive | inactive | Toxic | inactive | Non-toxic | Activity (Mus musculus [16]): inactive; Activity [17]: inactive; Activity (Rattus norvegicus [18]): Active; Activity (Mus musculus [19]): inactive; Activity (Mus musculus [20]): Non-toxic; Activity [21]: inactive; Activity (Mus musculus [22]): Non-toxic
3 | CC1CCCN(CCCCCOc2ccc(Cl)cc2)C1.O=C(O)C(=O)O (stereo not drawn) | Non-toxic | Non-toxic | inactive | Non-toxic | Active | 133 |  | inactive | Non-toxic | inactive | inactive | Toxic | inactive | Non-toxic | inhibition (INH) (Cytochrome P450 3A4): Not Active; Activity (Mus musculus [23]): Non-toxic; Activity (Rattus norvegicus [24]): 25%; Activity (Mus musculus [25]): Toxic; Activity (Mus musculus [26]): inactive; Activity (Mus musculus [27]): inactive; Drug metabolism (Liver microsome): metabolite_detected; IC50 [28]: 89 µM; EC50 (Histamine H3 receptor [29]): 72 nM
